Experimental findings from ChEMBL document CHEMBL1135562, “Cyclic acid anhydrides as a new class of potent, selective and non-peptidic inhibitors of geranylgeranyl transferase” (Bioorg Med Chem Lett, 2002) are described below.

In general, IC50 refers to the concentration that gives 50% inhibition.

Each structure is given as a SMILES string.

The target in experiment [1] is T1, Geranylgeranyl transferase type I (Homo sapiens, UniProt P49354+P53609). The experiment can be described thus: In vitro inhibition of geranylgeranyl-protein transferase type-I. The class given is protein-complex assay. In a few lines: (§1)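 Recombinant human GGPTase-I; substrate recombinant human H-Ras CVLL with [1-(n)-3H]geranylgeranylpyrophosphate (615 GBq/mmol). Activity is the [3H]geranylgeranyl transferred to Ras, measured by filter binding. IC50 is the concentration inhibiting specific activity by 50%, derived by non-linear regression fit to a dose–response curve.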

Experiment [2] addresses T2, Protein farnesyltransferase (Homo sapiens, UniProt P49354+P49356). The experiment can be described thus: In vitro inhibition of farnesyl-protein transferase. The format is protein-complex assay. The gist of the method: (§2)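 Recombinant human FPTase; substrate recombinant human wild-type H-Ras with [1-(n)-3H]farnesylpyrophosphate (555 GBq/mmol). Enzyme activity is the [3H]farnesyl transferred to Ras, measured by filter binding. IC50 is the concentration giving 50% inhibition of specific activity, fitted by non-linear regression to a dose–response curve.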

The target of experiment [3] is T3, Protein farnesyl/geranylgeranyl transferase (Homo sapiens) (UniProt P49354+P49356+P53609). Briefly: Ratio of human Farnesyltransferase to human Geranylgeranyl transferase type I activity as IC50; 166:252. The format is protein-complex assay.
Experiment [4] concerns the target T1, Geranylgeranyl transferase type I. The experiment can be described thus: In vitro inhibition of Geranylgeranyl transferase type I. The class given is protein-complex assay. In a few lines: as §1
Experiment [5] has as its target T2, Protein farnesyltransferase. Briefly: In vitro inhibition of Farnesyltransferase. The class given is protein-complex assay. The gist of the method:
as §2

The nature of experiment [6]: In vitro inhibition of geranylgeranyl-protein transferase type-II. More on the design: species or system Homo sapiens.
The target of experiment [7] is T3, Protein farnesyl/geranylgeranyl transferase (Homo sapiens). Briefly: Ratio of human Farnesyltransferase to human Geranylgeranyl transferase type I activity as IC50; 900:500. The format is protein-complex assay.

Take `CC(C)=CCCC1=CCC2C(=O)OC(=O)C2C1` (configuration not stated): the IC50 in experiment [1] was found to be 40.2 µM; in experiment [2] it was 449 µM.

For `CCCCCCCCCCCCC(C(=O)O)C(C(=O)O)C(=O)O` (configuration not stated), the Ratio in experiment [3] turned out to be 0.66. As to `CC(C)=CCCC1=CCC(C(=O)O)C(C(=O)O)C1` (configuration not stated), the figures for the IC50 in experiment [1] and in experiment [2] were 900 µM and over 1000 µM, respectively. In turn, `COC(=O)C1CC=C(CCCC(C)CCCC(C)CCCC(C)C)CC1C(=O)OC` (configuration not stated) had an IC50 in experiment [1] of over 1000 µM.

As to `CCCCCCCCC/C=C/CC1CC(=O)OC1=O` (configuration not stated), the IC50 in experiment [1] is 401 µM; in experiment [2], over 1000 µM. The corresponding values for `CC(C)CCCC(C)CCCC(C)CCCC1=CCC2C(=O)OC(=O)C2C1` (configuration not stated) are 20.8 µM and over 1000 µM. For the compound `CC(C)=CCC/C(C)=C/CCC1=CCC2C(=O)OC(=O)C2C1` (configuration not stated) [listing 1 of 2 here], the values for the IC50 in experiment [4] and in experiment [5] were 503 µM and 9 µM, respectively. With `CC(C)=CCC/C(C)=C/C=C1\CCC(C(=O)O)C(C(=O)O)C1` (configuration not stated), the figures for the IC50 in experiment [1] and in experiment [2] were 420 µM and over 1000 µM, respectively. The corresponding values for `CCCCCCCCC/C=C/CC(CC(=O)O)C(=O)O` (configuration not stated) are over 1000 µM and 402 µM.

For the compound `CC(C)=CCC/C(C)=C/CCC1=CCC2C(=O)OC(=O)C2C1` (configuration not stated) [listing 2 of 2 here], the IC50 in experiment [1] is 136 µM; in experiment [2], 190 µM.

As to `C=C1CC(=O)OC1=O` [ITACONIC ANHYDRIDE], the IC50 in experiment [1] and in experiment [2] was over 1000 µM in each case. As for `CC(C)CCCC(C)CCCC(C)CCCC1=CCC(C(=O)O)C(C(=O)O)C1` (configuration not stated), the IC50 in experiment [1] and in experiment [2] was over 1000 µM in each case. Take `CCCCCCCCCCCCCC/C(C(=O)O)=C(\C)C(=O)O` [CHAETOMELLIC ACID A]: the IC50 in experiment [1] came to 92 µM; in experiment [6], 34 µM. On to `COC(=O)C1CC=C(CCC=C(C)C)CC1C(=O)OC` (configuration not stated), for which the Ratio in experiment [7] was 1.8. Regarding `CCCCCCCCCCCC(=O)OC(=O)CCCCCCCCCCC` [DODECANOIC ANHYDRIDE], the results for the IC50 in experiment [1] and in experiment [2] were 229 µM and 854 µM, respectively.
